Measurements as given in article PMC4540355 (Biochemistry, 2009).

Legend:
[1] = target: T1, skelemin fragment (Mus musculus, UniProt Q62234); assay: Solid-phase assay: binding of [125I]skelemin to peptides coated on wells; conditions: wells coated with peptide 20 μg/mL, postcoated with 1% BSA
T1 sequence (Q62234 1113-1666): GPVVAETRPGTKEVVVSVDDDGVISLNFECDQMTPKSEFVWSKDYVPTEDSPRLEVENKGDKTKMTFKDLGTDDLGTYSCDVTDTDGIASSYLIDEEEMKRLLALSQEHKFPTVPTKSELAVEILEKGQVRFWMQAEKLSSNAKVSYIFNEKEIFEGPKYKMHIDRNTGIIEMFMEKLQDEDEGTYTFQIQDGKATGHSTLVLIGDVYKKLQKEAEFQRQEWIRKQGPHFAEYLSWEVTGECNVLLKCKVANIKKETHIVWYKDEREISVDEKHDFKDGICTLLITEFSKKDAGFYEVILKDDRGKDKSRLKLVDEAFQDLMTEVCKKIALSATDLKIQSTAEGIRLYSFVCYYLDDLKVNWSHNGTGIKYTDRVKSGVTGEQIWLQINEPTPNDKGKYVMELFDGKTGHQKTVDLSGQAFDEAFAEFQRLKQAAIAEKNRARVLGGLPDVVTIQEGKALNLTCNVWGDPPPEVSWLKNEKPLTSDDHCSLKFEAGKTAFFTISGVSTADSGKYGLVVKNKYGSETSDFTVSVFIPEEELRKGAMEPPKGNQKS
In short: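 Mouse skelemin fragment (residues 1113–1666) made as a GST fusion, cut free with thrombin and radioiodinated. Wells coated with wild-type or mutant αIIb 989–1008 peptide at 20 μg/mL, postcoated with 1% BSA, then given various concentrations of [125I]skelemin. Bound radioactivity counted.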

[2] = target: T2, skelemin binding to αIIbβ3 (Mus musculus, UniProt Q62234); set-up: species or system human
T2 sequence (Q62234 1113-1666): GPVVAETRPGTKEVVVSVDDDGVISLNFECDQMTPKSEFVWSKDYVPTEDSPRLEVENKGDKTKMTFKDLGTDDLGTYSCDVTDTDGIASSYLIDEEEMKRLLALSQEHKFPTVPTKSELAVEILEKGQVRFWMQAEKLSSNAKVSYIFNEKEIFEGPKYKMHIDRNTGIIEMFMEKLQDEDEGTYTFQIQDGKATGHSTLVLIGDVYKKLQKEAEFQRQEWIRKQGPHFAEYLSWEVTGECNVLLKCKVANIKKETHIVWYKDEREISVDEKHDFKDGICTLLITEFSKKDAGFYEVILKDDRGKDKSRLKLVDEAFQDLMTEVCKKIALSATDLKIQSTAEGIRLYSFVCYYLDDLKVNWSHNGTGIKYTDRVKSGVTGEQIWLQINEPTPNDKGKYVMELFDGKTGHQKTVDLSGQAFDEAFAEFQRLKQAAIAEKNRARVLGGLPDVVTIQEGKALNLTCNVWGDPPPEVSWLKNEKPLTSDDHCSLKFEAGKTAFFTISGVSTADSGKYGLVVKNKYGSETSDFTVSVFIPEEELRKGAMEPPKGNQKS

[3] = target: T1, skelemin fragment; assay type: binding
In short: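 CM5 chip carried amine-coupled skelemin fragment (~900 RU). αIIb 989–1008 peptide at 0, 10, 20, 40, 100 and 200 μM in HBS-P with 1 mM Ca2+ and 1 mM Mg2+, injected at 5 μL/min for 10 min. Signal corrected against an EDC/NHS-activated, ethanolamine-blocked blank cell. Kd from best fit to an interaction model.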

[4] = target: human fibrinogen, depleted of fibronectin and plasminogen (human) (UniProt P02671); assay: solid-phase binding assay with 125I-labelled protein
human fibrinogen, depleted of fibronectin and plasminogen (human), sequence (P02671 36-866, chain 1 of 3): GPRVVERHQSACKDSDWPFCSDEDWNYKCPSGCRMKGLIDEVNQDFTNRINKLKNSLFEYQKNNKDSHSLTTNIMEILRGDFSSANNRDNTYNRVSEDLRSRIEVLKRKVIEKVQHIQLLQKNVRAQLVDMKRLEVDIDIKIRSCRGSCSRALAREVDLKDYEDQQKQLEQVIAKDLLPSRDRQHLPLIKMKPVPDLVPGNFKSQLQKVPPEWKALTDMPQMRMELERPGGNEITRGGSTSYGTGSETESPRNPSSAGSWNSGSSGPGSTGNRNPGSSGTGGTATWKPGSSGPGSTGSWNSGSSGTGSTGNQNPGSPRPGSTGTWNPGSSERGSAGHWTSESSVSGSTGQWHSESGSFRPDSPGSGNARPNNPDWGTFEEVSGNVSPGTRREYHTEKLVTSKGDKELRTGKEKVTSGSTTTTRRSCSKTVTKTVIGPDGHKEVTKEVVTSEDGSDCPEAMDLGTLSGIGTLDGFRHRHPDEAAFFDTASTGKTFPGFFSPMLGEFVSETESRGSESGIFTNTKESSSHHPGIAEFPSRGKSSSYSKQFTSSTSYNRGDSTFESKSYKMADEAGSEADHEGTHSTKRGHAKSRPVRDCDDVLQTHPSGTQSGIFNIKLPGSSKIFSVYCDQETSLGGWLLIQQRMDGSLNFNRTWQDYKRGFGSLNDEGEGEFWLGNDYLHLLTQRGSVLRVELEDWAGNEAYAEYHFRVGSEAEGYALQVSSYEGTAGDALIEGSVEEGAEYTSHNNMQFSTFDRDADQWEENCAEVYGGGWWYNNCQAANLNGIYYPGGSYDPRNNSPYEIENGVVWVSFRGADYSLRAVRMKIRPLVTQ
human fibrinogen, depleted of fibronectin and plasminogen (human), sequence (P02675 45-491, chain 2 of 3, further chain): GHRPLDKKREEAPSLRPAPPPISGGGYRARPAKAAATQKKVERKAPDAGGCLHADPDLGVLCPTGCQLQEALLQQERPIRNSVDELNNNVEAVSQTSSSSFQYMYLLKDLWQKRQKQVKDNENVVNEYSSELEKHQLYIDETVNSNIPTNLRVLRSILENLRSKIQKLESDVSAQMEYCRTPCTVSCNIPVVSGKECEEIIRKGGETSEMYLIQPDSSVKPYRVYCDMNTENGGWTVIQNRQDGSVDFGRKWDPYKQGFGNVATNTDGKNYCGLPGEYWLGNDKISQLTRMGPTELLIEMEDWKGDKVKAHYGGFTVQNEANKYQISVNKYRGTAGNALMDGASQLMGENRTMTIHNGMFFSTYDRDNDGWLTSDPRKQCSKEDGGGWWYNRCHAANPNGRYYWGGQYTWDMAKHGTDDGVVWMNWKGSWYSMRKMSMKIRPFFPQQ
human fibrinogen, depleted of fibronectin and plasminogen (human), sequence (P02679 27-453, chain 3 of 3, further chain): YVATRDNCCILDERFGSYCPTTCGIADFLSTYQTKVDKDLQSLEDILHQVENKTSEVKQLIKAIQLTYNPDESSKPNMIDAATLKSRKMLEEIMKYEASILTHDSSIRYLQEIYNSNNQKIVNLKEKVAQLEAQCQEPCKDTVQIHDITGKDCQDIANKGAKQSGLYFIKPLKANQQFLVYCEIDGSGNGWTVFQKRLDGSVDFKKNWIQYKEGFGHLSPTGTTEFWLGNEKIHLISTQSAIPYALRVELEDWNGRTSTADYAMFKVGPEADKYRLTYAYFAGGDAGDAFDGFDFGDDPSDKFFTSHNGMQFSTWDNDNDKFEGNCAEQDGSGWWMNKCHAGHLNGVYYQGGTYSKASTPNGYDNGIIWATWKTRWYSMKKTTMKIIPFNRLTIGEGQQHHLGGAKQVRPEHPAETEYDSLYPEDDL

[5] = target: fibrin monomer with both fibrinopeptides A and B cleaved (human) (UniProt P02671); assay: as above
fibrin monomer with both fibrinopeptides A and B cleaved (human), sequence (P02671 36-866, chain 1 of 3): as the sequence (P02671 36-866, chain 1 of 3) above
fibrin monomer with both fibrinopeptides A and B cleaved (human), sequence (P02675 45-491, chain 2 of 3, further chain): as the sequence (P02675 45-491, chain 2 of 3, further chain) above
fibrin monomer with both fibrinopeptides A and B cleaved (human), sequence (P02679 27-453, chain 3 of 3, further chain): as the sequence (P02679 27-453, chain 3 of 3, further chain) above

[6] = target: fibrinogen D100 (100 kDa) fragment (human); assay: as above
[7] = target: αIIb 9-mer peptides with mutations of Val990, Phe992, and Leu1000; assay: peptide or protein array
[8] = target: cellulose-bound αIIb 9-mer peptide with Arg997 substituted with Ala (human) (UniProt P08514); assay: peptide or protein array
[9] = target: cellulose-bound αIIb 9-mer peptide with Arg995 substituted with Ala (human) (UniProt P08514); assay: peptide or protein array
[10] = target: platelet integrin αIIbβ3 (human) (UniProt P05106); assay: solid-phase binding assay with 125I-labelled protein
[11] = test system: αIIbβ3; assay type: binding, human; conditions: integrin adsorbed on plastic without ligand
[12] = test system: αIIbβ3; assay type: binding, human
In short: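 αIIbβ3 purified from human platelets on Concanavalin A-agarose. Passed at 0, 50, 100, 200 and 500 μg/mL in HBS-P with 1 mM Ca2+/Mg2+ over amine-coupled skelemin fragment (~900 RU), with a fibrinogen parallel cell (~1300 RU) checking resting state. For activation, DTT 3 mM final, 15 min at 4 °C, then extensive dialysis; activated integrin injected 5 min at 10 μL/min. Blank-cell corrected.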

## KVGFFKANAPALEEDDEEGE [mutant αIIb peptide]
[1]
  Binding of [125I]skelemin to immobilized peptide: lost the ability to bind
[2]; mutant peptide
  Inhibition of skelemin binding to αIIbβ3 prebound to ligands: did not inhibit
[3]
  Binding to skelemin coupled to the chip (SPR): did not bind

## platelet integrin αIIbβ3 (from UniProt P05106 27-788) (complex)
[4]
  amount of αIIbβ3 bound: 76 ng
[5]
  amount of αIIbβ3 bound: 76 ng
[6]
  amount of αIIbβ3 bound: 76 ng

## GY^715 WALLITIADAKEFAKF^730 [β3 mutant 2]
[1]
  Binding of [125I]skelemin to immobilized peptide: still further loss
[2]; skelemin binding and inhibition
  Overall activity relative to the wild-type counterpart: residual activity

## GY^715 WALLITIADRKEFAKF^730 [β3 mutant 1]
[1]
  Binding of [125I]skelemin to immobilized peptide: reduced level of skelemin binding

B1: recombinant fragment spanning immunoglobulin C2-like motifs 3–7 of mouse skelemin (domain or fragment)
chain: GPVVAETRPGTKEVVVSVDDDGVISLNFECDQMTPKSEFVWSKDYVPTEDSPRLEVENKGDKTKMTFKDLGTDDLGTYSCDVTDTDGIASSYLIDEEEMKRLLALSQEHKFPTVPTKSELAVEILEKGQVRFWMQAEKLSSNAKVSYIFNEKEIFEGPKYKMHIDRNTGIIEMFMEKLQDEDEGTYTFQIQDGKATGHSTLVLIGDVYKKLQKEAEFQRQEWIRKQGPHFAEYLSWEVTGECNVLLKCKVANIKKETHIVWYKDEREISVDEKHDFKDGICTLLITEFSKKDAGFYEVILKDDRGKDKSRLKLVDEAFQDLMTEVCKKIALSATDLKIQSTAEGIRLYSFVCYYLDDLKVNWSHNGTGIKYTDRVKSGVTGEQIWLQINEPTPNDKGKYVMELFDGKTGHQKTVDLSGQAFDEAFAEFQRLKQAAIAEKNRARVLGGLPDVVTIQEGKALNLTCNVWGDPPPEVSWLKNEKPLTSDDHCSLKFEAGKTAFFTISGVSTADSGKYGLVVKNKYGSETSDFTVSVFIPEEELRKGAMEPPKGNQKS
modifications: 125I label (IODO-GEN) where used as [125I]skelemin
[7]
  reduction of binding against the wild-type peptide: 40 to 50%
[8]
  reduction of binding against the wild-type peptide: 70%
[9]
  reduction of binding against the wild-type peptide: 70%
[10]
  Kd, high-affinity class of binding sites: 123 nM
  Kd, low-affinity class of binding sites: 1100 nM
  N, high-affinity interaction (skelemin to receptor) (skelemin per receptor): 1
  N, low-affinity interaction (skelemin to receptor) (skelemin per receptor): 0.33

B2: skelemin fragment: recombinant fragment spanning immunoglobulin C2-like motifs 3–7 of mouse skelemin, residues 1113–1666 (protein)
chain: GPVVAETRPGTKEVVVSVDDDGVISLNFECDQMTPKSEFVWSKDYVPTEDSPRLEVENKGDKTKMTFKDLGTDDLGTYSCDVTDTDGIASSYLIDEEEMKRLLALSQEHKFPTVPTKSELAVEILEKGQVRFWMQAEKLSSNAKVSYIFNEKEIFEGPKYKMHIDRNTGIIEMFMEKLQDEDEGTYTFQIQDGKATGHSTLVLIGDVYKKLQKEAEFQRQEWIRKQGPHFAEYLSWEVTGECNVLLKCKVANIKKETHIVWYKDEREISVDEKHDFKDGICTLLITEFSKKDAGFYEVILKDDRGKDKSRLKLVDEAFQDLMTEVCKKIALSATDLKIQSTAEGIRLYSFVCYYLDDLKVNWSHNGTGIKYTDRVKSGVTGEQIWLQINEPTPNDKGKYVMELFDGKTGHQKTVDLSGQAFDEAFAEFQRLKQAAIAEKNRARVLGGLPDVVTIQEGKALNLTCNVWGDPPPEVSWLKNEKPLTSDDHCSLKFEAGKTAFFTISGVSTADSGKYGLVVKNKYGSETSDFTVSVFIPEEELRKGAMEPPKGNQKS
modifications: 125I label (IODO-GEN) where used as [125I]skelemin; left off: GST, end not stated, cleaved
[11]
  Skelemin binding to αIIbβ3 immobilized directly on plastic: small amount
[12]; resting integrin, various concentrations
  Interaction of resting soluble αIIbβ3 with immobilized skelemin fragment: No interaction was detected
[12]; αIIbβ3 activated with 3 mM DTT 15 min at 4 °C, 0-500 μg/mL
  Binding of DTT-treated soluble αIIbβ3 to immobilized skelemin fragment: did not bind
